V-ATPase pHluor – yeast V-ATPase proton transport regulation by pHLuorin; S. cerevisiae, pHLuorin cytosolic pH fluorescence; response, % at 10 µM; hit rate 0.37% among 350,000; in the data active means response mostly above about 7.3%, no sharp cut-off; inactive means mostly below about 5.4%; further: actives read high
HIV Env fusion – inhibitors of HIV Env-mediated cell fusion | HeLa-JRFL Env/CEM21 cell fusion, luciferase | hit rate 1.1% among 360,000 | inhibition, % at 12.3 µM;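 active means mean replicate inhibition score of at least 50 and every replicate individually at or above 50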;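 further: 0% = plate neutral controls and 100% = maraviroc near 300 nM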
GalR3 antag – blocks the human galanin receptor 3; HEK293 GalR3-CNG cAMP membrane potential fluorescence; galR3 body fused to GalR1 C-terminus; inhibition, % at 3 µM; hit rate 0.44% among 360,000; AID 651719;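 active means inhibition above the screen-wide average plus 3 SD, cut at about 13% in these data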;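 further: forskolin and galanin both at EC90 stimulate the cells; cAMP rise reported by CNG channel membrane potential dye signal; 0% = forskolin plus galanin with DMSO and 100% = forskolin alone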
Target sequence (O60755 1-299 limits assumed): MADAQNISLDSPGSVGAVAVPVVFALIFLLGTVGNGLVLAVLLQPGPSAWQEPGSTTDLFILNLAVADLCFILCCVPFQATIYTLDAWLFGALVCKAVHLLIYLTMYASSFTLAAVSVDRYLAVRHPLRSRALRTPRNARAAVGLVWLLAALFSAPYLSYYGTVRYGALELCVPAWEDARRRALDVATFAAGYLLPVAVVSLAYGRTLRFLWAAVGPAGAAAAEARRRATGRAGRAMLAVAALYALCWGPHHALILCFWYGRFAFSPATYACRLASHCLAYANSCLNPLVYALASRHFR
GAA850 FXN act – activators of GAA850 frataxin (FXN) promoter | HEK293 lucGAA850 FXN promoter luciferase reporter, 24 h; percent of 10 µM SAHA response | hit rate 0.56% among 360,000 | activation, % at 6 µM;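 active means activation above the average of all compounds screened plus 3 SD, cutoff fixed separately per campaign, cut at about 7.5% in these data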;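 further: 0% = DMSO wells and 100% = 10 µM SAHA wells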
NR2E3 ag-1 – agonists of human nuclear receptor NR2E3. Q9Y5X4. inhibition of corepressor binding, % at 4.78 µM. hit rate 0.12% among 320,000. GST-NR2E3/biotin-RetCOR TR-FRET, 1536-well. AID 2300;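 active means percent inhibition above the cutoff of mean plus 3 SD of all tested compounds, set per screening campaign, cut at about 20% in these data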;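 further: 0% = DMSO wells and 100% = biotin wells as full block of FRET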
Target sequence (Q9Y5X4 whole entry, looked up): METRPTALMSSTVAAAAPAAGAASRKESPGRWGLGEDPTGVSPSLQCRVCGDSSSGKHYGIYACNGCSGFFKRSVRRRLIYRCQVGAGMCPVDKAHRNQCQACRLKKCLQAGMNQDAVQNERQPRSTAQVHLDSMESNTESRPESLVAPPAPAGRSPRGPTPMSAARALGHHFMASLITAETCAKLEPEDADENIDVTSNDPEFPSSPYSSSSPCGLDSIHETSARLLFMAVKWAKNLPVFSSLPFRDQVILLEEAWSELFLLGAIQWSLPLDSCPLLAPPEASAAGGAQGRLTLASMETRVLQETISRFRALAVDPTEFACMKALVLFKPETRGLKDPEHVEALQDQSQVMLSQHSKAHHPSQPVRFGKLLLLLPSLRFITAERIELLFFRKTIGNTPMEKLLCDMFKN
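system = GST-tagged NR2E3 plus biotinylated RetCOR corepressor | input = 1.35 nM GST-NR2E3 | also added = 7 nM biotin-RetCOR | schedule = 5 h incubation at 4 °C | measured by = TR-FRET with europium anti-GST and streptavidin-D2, 340 nm excitation | read-out = percent loss of FRET ratio relative to control wells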
NR2E3 ag-2 – agonists of human NR2E3 nuclear receptor; CHO-S Gal4-NCOR/VP16-NR2E3 two-hybrid, luciferase; inhibition of corepressor binding, % at 3.98 µM; hit rate 0.35% among 360,000;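 active means inhibition above the mean of all tested compounds plus 3 SD, cut at about 70% in these data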;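 further: 0% = DMSO with NR2E3 transfected cells and 100% = cells lacking NR2E3 construct; higher means lower luciferase signal from less NR2E3 corepressor binding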
NR2E3 ag confirm – confirmation of human NR2E3 agonists. shares compounds with NR2E3 ag-2. CHO-S mammalian two-hybrid NR2E3-NCOR, luciferase luminescence. inhibition, % at 3.98 µM. hit rate 51% among 2,300. AID 624378;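 active means average inhibition above a cutoff equal to the mean inhibition of all tested compounds plus one SD, cut at about 70% in these data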;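 further: 0% = DMSO in NR2E3 cells and 100% = DMSO in cells lacking NR2E3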
GAL4-VP16 luc – reduces GAL4-VP16 reporter signal in NR2E3 counterscreen; CHO-S GAL4-VP16 luciferase reporter, luminescence; shares compounds with NR2E3 ag-2; hit rate 29% among 2,300; inhibition, % at 3.98 µM;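 active means mean inhibition above a cutoff equal to the average over all tested compounds plus one standard deviation, cut at about 70% in these data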;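 further: luciferase from a UAS reporter driven by GAL4-VP16 transactivation; 0% = DMSO with VP16-transfected cells and 100% = DMSO with cells lacking VP16; higher means less reporter light so more repression of VP16 activity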
* = called active by the depositor; ? = inconclusive; / = no result given; [ ] = remark or other dose. A selection: hits, their analogues and other compounds. The true share with any hit is near 2.2%.

SMILES	V-ATPase pHluor	HIV Env fusion	GalR3 antag	GAA850 FXN act	NR2E3 ag-1	NR2E3 ag-2	NR2E3 ag confirm	GAL4-VP16 luc
Cc1csc(NC(=O)CSCC(=O)O)c1-c1nc2ccccc2s1	0	5	1	0	3	50	68	30
CO/N=C/c1ccc(N2CCN(C(=O)c3ccc(Cl)cc3Cl)CC2)c([N+](=O)[O-])c1	1	78*	-7	-1	1	76*	91*	76*
CN(C)c1ncnc2c1ccn2C1OC(CO)C(O)C1O (stereo not given)	1	77*	-7	-2	/	70	72*	29
CCC(=O)c1ccc(OCC(=O)Nc2ccc3c(c2)OCCO3)cc1	-4	-62	0	1	/	-37	/	/
C=CCOC(=O)C1=C(C)NC(SCC(=O)Nc2nccs2)=C(C#N)C1c1cccs1 (stereo not given)	-2	/	-1	1	3	-69	/	/
O=C(C[C@H]1C=C[C@@H](NC(=O)C2CCC2)[C@@H](CO)O1)Nc1nccs1	/	4[16.7 µM]	/	/	/	/	/	/
O=C(O)c1ccc(-c2noc(-c3ccccc3F)n2)cc1	1	-171	0	1	2	-82	/	/
CCOC(=O)N1CCN(C(=O)c2cc(COc3ccc4ncccc4c3)on2)CC1	6	44	-7	1	4	65	83*	76*
CO[C@@H]1CN(C)C(=O)c2cc(NC(=O)c3cnccn3)ccc2OC[C@H](C)N(C)C[C@@H]1C	/	-1[16.7 µM]	/	/	/	/	/	/
COc1cccc(S(=O)(=O)N(C)C[C@H]2OCc3ccccc3-c3c(n(C)c4ccccc34)C(=O)N([C@@H](C)CO)C[C@H]2C)c1	/	-104[16.7 µM]	/	/	/	/	/	/
O=C(Nc1ccc(Br)cc1)c1ccc(F)c(S(=O)(=O)NCc2cccs2)c1	1	29	109*	-6	1	83*	97*	82*
CCCn1c(N2CCC(Cc3ccccc3)CC2)nc2c1c(=O)[nH]c(=O)n2C	-1	/	-1	3	3	49	29	39
CC(C)NC(=O)N(C)C[C@@H]1OCCCC[C@H](C)Oc2ccc(NC(=O)Nc3ccc(F)cc3)cc2C(=O)N([C@H](C)CO)C[C@@H]1C	/	-42[16.7 µM]	/	/	/	/	/	/
C[C@@H]1CN([C@@H](C)CO)C(=O)c2cc(NS(=O)(=O)c3cccs3)ccc2O[C@@H](C)CCCCO[C@H]1CN(C)CC1CCCCC1	/	-33[16.7 µM]	/	/	/	/	/	/
CCOC(=O)c1c(C)[nH]c(C(=O)COC(=O)CNC(=O)c2ccccc2Cl)c1C	-1	-15	2	5	-2	-78	/	/
COc1ccc(N(CC(=O)NCCSCc2cccc(Cl)c2)S(C)(=O)=O)cc1Cl	1	?	-12	7	-1	-15	/	/
CCOC(=O)C1=Nc2ccccc2C1=[N+]=[N-]	3	/	-4	-2	1	97*	42	79*
C[C@@H]1CCCCO[C@@H](CN(C)Cc2ccc(C(F)(F)F)cc2)[C@@H](C)CN([C@H](C)CO)C(=O)c2cc(NC(=O)Nc3ccc(C(F)(F)F)cc3)ccc2O1	/	-16[16.7 µM]	/	/	/	/	/	/
C[C@@H]1CCCCO[C@H](CN(C)S(C)(=O)=O)[C@H](C)CN([C@@H](C)CO)C(=O)c2cc(NS(=O)(=O)c3cn(C)cn3)ccc2O1	/	2[16.7 µM]	/	/	/	/	/	/
OCC1OC(n2cnc3c(NCCc4ccccc4)ncnc32)C(O)C1O (stereo not given)	5	6	-2	5	5	6	/	/
COc1ccccc1CNc1nc(Nc2ccccc2OC)c2sccc2n1	/	/	/	1	/	57	54	43
COc1ccccc1S(=O)(=O)N[C@H]1C=C[C@@H](CC(=O)N2CCN(C)CC2)O[C@@H]1CO	/	-10[16.7 µM]	/	/	/	/	/	/
O=C(NC(NNc1ccc([N+](=O)[O-])cc1)(C(F)(F)F)C(F)(F)F)c1ccccc1Cl	1	-20	-5	-5	4	-12	/	/
Cc1ccc(-c2cnc3c(c2)C(=O)N([C@@H](C)CO)C[C@H](C)[C@@H](CN(C)Cc2ccccc2C(=O)O)O3)cc1	/	-7[16.7 µM]	/	/	/	/	/	/
C[C@H](CO)N1C[C@H](C)[C@@H](CN(C)Cc2ccncc2)Oc2ncc(C#CC3CCCC3)cc2C1=O	/	-6[16.7 µM]	/	/	/	/	/	/
SMILES	V-ATPase pHluor	HIV Env fusion	GalR3 antag	GAA850 FXN act	NR2E3 ag-1	NR2E3 ag-2	NR2E3 ag confirm	GAL4-VP16 luc
O=S(=O)(/C=C/C=C/S(=O)(=O)c1ccccc1)c1ccccc1	-3	-195	5	-16	/	85*	80*	29
CC(C)(C)c1ccc(-c2noc(CCC(=O)NCc3ccco3)n2)cc1	0	34	-7	-13	4	77*	74*	79*
COc1ccc2[nH]c(=O)c(CN(CCO)S(=O)(=O)c3c(C)ccc4nsnc34)cc2c1	-5	-124	1	1	1	-9	/	/
Cn1nc(CC(=O)NCc2ccc(C(F)(F)F)cc2)c2ccccc2c1=O	0	71*	-3	-1	3	67	91*	79*
CNC[C@H]1Oc2ccc(NC(=O)CCC(F)(F)F)cc2CC(=O)N([C@@H](C)CO)C[C@@H]1C	/	-8[16.7 µM]	/	/	/	/	/	/
COc1cc(OC)nc(Nc2nc(C(N)c3ccccc3)cs2)n1 (stereo not given)	/	-1	-8	-3	/	16	/	/
Cc1ccc(-c2nc(CS(=O)(=O)CC(=O)N3CCCCCC3)c(C)o2)cc1	-7	51*	/	0	-2	51	7	53
C[C@H](NC(=O)c1ncn2c1C(=O)NC[C@@H]2C)c1ccccc1	3	/	-3	1	/	12	/	/
O=C(Nc1ccc(S(=O)(=O)N2CCN(Cc3ccccc3)CC2)cc1)c1cnccn1	-2	95*	3	-4	3	61	86*	71*
Cc1ccc(CN2CC(C(=O)Nc3nc(C)cs3)CC2=O)cc1 (stereo not given)	-1	-9	-6	-2	/	9	/	/
O=C(Cc1cccc2ccccc12)NCC(=O)N1CCN(Cc2cccc(C(F)(F)F)c2)CC1	2	/	-6	-3	3	59	50	42
Nc1nc(-c2cccnc2)nn1C(=O)Cc1ccccc1	4	-42	-6	-1	1	-3	/	/
COc1ccc(NC(C)=O)cc1S(=O)(=O)Nc1ccc(OCc2ccccc2)cc1	-1	16	-10	1	0	73*	77*	57
CC(=O)c1c(C)[nH]c(C(=O)OCc2cccc(C)c2)c1C	-1	16	-6	3	2	48	28	1

From PubChem BioAssay
